Laboratory results reported in ChEMBL document CHEMBL5247575 (J Med Chem, 2018).
Converted amounts (≈) assume the structure as drawn.

Assays:
[1] = tested on: Bacteria
[2] = tested on: Pseudomonas aeruginosa; assay: Synergistic antibacterial activity against Pseudomonas aeruginosa 715 assessed as cefepime MIC at 8 ug/ml by broth microdilution method; type: functional; details: dose 8 µg/ml
[3] = tested on: Pseudomonas aeruginosa; assay: Antibacterial activity against Pseudomonas aeruginosa 795 by broth microdilution method; type: functional
[4] = tested on: Bacteria; assay: Inhibition of bacteria OXA-48 assessed as Koff rate using nitrocefin as substrate incubated for 30 mins
[5] = tested on: Escherichia coli; assay: Antibacterial activity against Escherichia coli DH10B transfected with pBC SK (-) KPC-2 by broth microdilution method; type: functional
[6] = tested on: Bacteria; assay: Inhibition of bacteria OXA-48 assessed as second order rate constant K2/K using nitrocefin as substrate
[7] = tested on: Acinetobacter baumannii; assay: Antibacterial activity against Acinetobacter baumannii NCTC 13301 producing OXA-23/51 infected in sc dosed Swiss albino mouse administered 1 hr post infection and measured upto 7 days; type: functional; details: NCTC 13301, 168 h, time <= 7 day; for ED50: read-out: PD50
Method in brief: (§1)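 Peritonitis model: male and female Swiss albino mice infected intraperitoneally with 3.5×10^5 to 3×10^6 CFU/mouse in 5% hog gastric mucin (lethal to untreated mice within 24 h). […] Survival followed 7 days; PD50/PD90 by probit analysis.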

[8] = tested on: Acinetobacter baumannii; assay: Synergistic antibacterial activity against Acinetobacter baumannii SL46 producing OXA-23/51 infected in sc dosed Swiss albino mouse assessed as meropenem MIC at 8 ug/ml administered 2 hrs post infection and measured upto 7 days; type: functional; details: SL46, 168 h, dose 8 µg/ml, time <= 7 day
[9] = tested on: Acinetobacter baumannii; assay: Synergistic antibacterial activity against Acinetobacter baumannii NCTC 13303 producing OXA-26/51 infected in sc dosed Swiss albino mouse assessed as meropenem MIC at 8 ug/ml administered […] post infection and measured upto 7 days; type: functional; details: NCTC 13303, 168 h, dose 8 µg/ml, time <= 7 day
[10] = tested on: Acinetobacter baumannii; assay: Synergistic antibacterial activity against Acinetobacter baumannii NCTC 13303 producing OXA-26/51 infected in sc dosed Swiss albino mouse assessed as cefepime MIC at 8 ug/ml administered 1 hr post infection and measured upto 7 days; type: functional; details: NCTC 13303, 168 h, dose 8 µg/ml, time <= 7 day
[11] = tested on: Bacteria; assay: Inhibition of bacteria OXA-48 assessed as half life using nitrocefin as substrate
[12] = Binding affinity to bacteria OXA-48 assessed as dissociation constant
[13] = tested on: Acinetobacter baumannii; assay: Synergistic antibacterial activity against Acinetobacter baumannii NCTC 13301 producing OXA-23/51 infected in sc dosed Swiss albino mouse assessed as tigecycline MIC at 8 ug/ml administered 1 hr post infection and measured upto 7 days; type: functional; details: NCTC 13301, 168 h, dose 8 µg/ml, time <= 7 day
[14] = tested on: Acinetobacter baumannii; assay: Synergistic antibacterial activity against Acinetobacter baumannii NCTC 13303 producing OXA-26/51 infected in sc dosed Swiss albino mouse assessed as tigecycline MIC at 8 ug/ml administered […] post infection and measured upto 7 days; type: functional; details: NCTC 13303, 168 h, dose 8 µg/ml, time <= 7 day
[15] = tested on: Bacteria; remark: listed apart in the source
[16] = tested on: Acinetobacter baumannii; assay: Synergistic antibacterial activity against Acinetobacter baumannii SL46 producing OXA-23/51 infected in sc dosed Swiss albino mouse assessed as cefepime MIC at 8 ug/ml administered 1 hr post infection and measured upto 7 days; type: functional; details: SL46, 168 h, dose 8 µg/ml, time <= 7 day
[17] = tested on: Acinetobacter baumannii; assay: Synergistic antibacterial activity against Acinetobacter baumannii NCTC 13301 producing OXA-23/51 infected in sc dosed Swiss albino mouse assessed as cefepime MIC at 8 ug/ml administered 1 hr post infection and measured upto 7 days; type: functional; details: NCTC 13301, 168 h, dose 8 µg/ml, time <= 7 day
[18] = tested on: Acinetobacter baumannii; assay: Synergistic antibacterial activity against Acinetobacter baumannii NCTC 13303 producing OXA-26/51 infected in sc dosed Swiss albino mouse assessed as colistin MIC at 8 ug/ml administered […] post infection and measured upto 7 days; type: functional; details: NCTC 13303, 168 h, dose 8 µg/ml, time <= 7 day
[19] = tested on: Acinetobacter baumannii; assay: Antibacterial activity against Acinetobacter baumannii NCTC 13303 producing OXA-26/51 infected in sc dosed Swiss albino mouse administered 1 hr post infection and measured upto 7 days; details: NCTC 13303, 168 h
[20] = tested on: Acinetobacter baumannii; assay: Synergistic antibacterial activity against Acinetobacter baumannii NCTC 13301 producing OXA-23/51 infected in sc dosed Swiss albino mouse assessed as meropenem MIC at 8 ug/ml administered 1 hr post infection and measured upto 7 days; type: functional; details: NCTC 13301, 168 h, dose 8 µg/ml, time <= 7 day
[21] = Binding affinity to bacteria KPC-2 assessed as dissociation constant
[22] = tested on: Acinetobacter baumannii; assay: Antibacterial activity against ADC deleted Acinetobacter baumannii transfected with pWH1266 OXA-23 by broth microdilution method; type: functional
[23] = tested on: Pseudomonas aeruginosa; assay: Antibacterial activity against Pseudomonas aeruginosa 776 by broth microdilution method; type: functional
[24] = Inhibition of bacteria KPC-2 assessed as apparent inhibition constant using nitrocefin as substrate
[25] = tested on: Acinetobacter baumannii; assay: Antibacterial activity against ADC deleted Acinetobacter baumannii by broth microdilution method; type: functional
[26] = tested on: Pseudomonas aeruginosa; assay: Synergistic antibacterial activity against Pseudomonas aeruginosa 776 assessed as cefepime MIC at 8 ug/ml by broth microdilution method; type: functional; details: dose 8 µg/ml
[27] = tested on: Klebsiella pneumoniae; assay: Antibacterial activity against Klebsiella pneumoniae CAV 1636 producing OXA-181 by broth microdilution method; type: functional
[28] = tested on: Klebsiella pneumoniae; assay: Antibacterial activity against Klebsiella pneumoniae CAV 1543 producing OXA-48 by broth microdilution method; type: functional
[29] = tested on: Klebsiella pneumoniae; assay: Antibacterial activity against Klebsiella pneumoniae 440/1360 producing KPC-2 by broth microdilution method; type: functional
[30] = tested on: Bacteria; assay: Inhibition of bacteria PDC-3 assessed as Koff rate using nitrocefin as substrate incubated for 30 mins
[31] = tested on: Klebsiella pneumoniae; assay: Antibacterial activity against Klebsiella pneumoniae 11978 producing OXA-48 by broth microdilution method; type: functional
[32] = tested on: Bacteria; assay: Inhibition of bacteria KPC-2 assessed as Koff rate using nitrocefin as substrate incubated for 30 mins
[33] = tested on: Klebsiella pneumoniae; assay: Antibacterial activity against Klebsiella pneumoniae NY BS producing OXA-232 by broth microdilution method; type: functional
[34] = tested on: Klebsiella pneumoniae; assay: Antibacterial activity against Klebsiella pneumoniae 1084/1957 producing KPC-3 by broth microdilution method; type: functional
[35] = tested on: Acinetobacter baumannii; assay: Antibacterial activity against Acinetobacter baumannii NCTC 13303 producing OXA-26/51 infected in sc dosed Swiss albino mouse administered 1 hr post infection and measured upto 7 days; type: functional; details: NCTC 13303, 168 h, time <= 7 day
Method in brief: as §1

[36] = tested on: Acinetobacter baumannii; assay: Antibacterial activity against Acinetobacter baumannii SL46 producing OXA-23/51 infected in sc dosed Swiss albino mouse administered 1 hr post infection and measured upto 7 days; type: functional; details: SL46, 168 h, time <= 7 day
Method in brief: as §1

[37] = tested on: Klebsiella pneumoniae; assay: Antibacterial activity against Klebsiella pneumoniae 977/1916 producing KPC-3 by broth microdilution method; type: functional
[38] = tested on: Klebsiella pneumoniae; assay: Antibacterial activity against Klebsiella pneumoniae 935/1884 producing KPC-3 by broth microdilution method; type: functional
[39] = tested on: Klebsiella pneumoniae; assay: Antibacterial activity against Klebsiella pneumoniae 1108/1989 producing KPC-3 by broth microdilution method; type: functional
[40] = tested on: Klebsiella pneumoniae; assay: Antibacterial activity against Klebsiella pneumoniae 901/1860 producing KPC-3 by broth microdilution method; type: functional

| SMILES | T1/2 [1] | MIC [2] | MIC [3] | K [4] | MIC [5] | K [6] | ED90 [7] | ED50 [7] | T1/2 [11] | T1/2 [15] | Kd [21] | MIC [23] | Ki [24] | MIC [25] | MIC [26] | MIC [27] | MIC [31] | further results |
| --- | --- | --- | --- | --- | --- | --- | --- | --- | --- | --- | --- | --- | --- | --- | --- | --- | --- | --- |
| N#C[C@@H]1CC[C@@H]2CN1C(=O)N2OS(=O)(=O)[O-].[Na+] | 0.383 h | > 16 µg/mL | > 16 µg/mL | 9 10^-4/s | > 16 µg/mL | 6.4 10^5/M/s | 23.7 mg/kg | 16.3 mg/kg | 0.217 h | 0.483 h |  |  |  |  |  |  |  | MIC [8]: 64 µg/mL; MIC [9]: 256 µg/mL; MIC [10]: 64 µg/mL; Kd [12]: 1.4 nM; MIC [13]: 1 µg/mL; MIC [14]: 1 µg/mL; MIC [16]: > 512 µg/mL; MIC [17]: > 256 µg/mL; MIC [18]: 0.5 µg/mL; ED90 [19]: 49.4 mg/kg; ED50 ([19]; read-out: PD50): 24 mg/kg; MIC [20]: 1 µg/mL |
| O=C(NNC(=O)[C@@H]1CC[C@@H]2CN1C(=O)N2OS(=O)(=O)O)[C@@H]1CCNC1 |  | 0.25 µg/mL |  |  |  |  |  |  |  |  | 40 nM | 8 µg/mL (≈ 21.2 µM) | 7800 nM | 16 µg/mL (≈ 42.4 µM) | 0.25 µg/mL |  |  | MIC [22]: 16 µg/mL (≈ 42.4 µM) |
| NC(=O)[C@@H]1CC[C@@H]2CN1C(=O)N2OS(=O)(=O)[O-].[Na+] [AVIBACTAM SODIUM] | 23.9 h |  |  | 1.2 10^-5/s |  | 1.4 10^3/M/s |  |  | 16.7 h | 30.4 h |  |  |  | 16 µg/mL |  | > 16 µg/mL | > 16 µg/mL | MIC [28]: > 16 µg/mL; MIC [29]: > 16 µg/mL; K [30]: 8 10^-4/s; K [32]: 1.4 10^-4/s; MIC [33]: > 16 µg/mL |
| O.O=C(NC1CCNCC1)[C@@H]1CC[C@@H]2CN1C(=O)N2OS(=O)(=O)O [RELEBACTAM] |  |  | > 16 µg/mL |  | > 16 µg/mL |  |  |  |  |  |  | > 16 µg/mL |  |  |  |  |  |  |
| O=C(NNC(=O)[C@@H]1CC[C@@H]2CN1C(=O)N2OS(=O)(=O)O)[C@@H]1CCCNC1 [ZIDEBACTAM] |  |  |  |  |  |  | 52.3 mg/kg | 23.2 mg/kg |  |  | 43 nM |  | 4500 nM |  | 16 µg/mL | > 16 µg/mL | > 16 µg/mL | MIC [34]: > 16 µg/mL; ED90 [35]: 23.2 mg/kg; ED50 ([35]; read-out: PD50): < 23.2 mg/kg; ED90 [36]: 52.3 mg/kg; ED50 ([36]; read-out: PD50): 23.2 mg/kg; MIC [37]: > 16 µg/mL; MIC [38]: > 16 µg/mL; MIC [39]: > 16 µg/mL; MIC [40]: > 16 µg/mL |
